Only some compounds are listed: those with a hit (about 10% of all), similar ones and a draw of the others.
L major viab: Leishmania major promastigote growth inhibition; 200,000 tested, 9% active; inhibition, % at 10 µM; Leishmania major promastigotes, resazurin fluorescence viability; in the data active means inhibition above about 50%;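 further: promastigotes grown with compound for 44 hours at 28 °C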
PMI act satM6P: PMI (human) activation, high substrate; P34949; coupled PMI enzyme assay, resazurin fluorescence, 20 min; hits give high values; 1 = untreated enzyme, 0 = substrate-free blank; activation factor at 20 µM; 190,000 tested, 0.34% active;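 active means activation factor of 2 or more at 20 µM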
Target sequence (P34949 whole entry, looked up): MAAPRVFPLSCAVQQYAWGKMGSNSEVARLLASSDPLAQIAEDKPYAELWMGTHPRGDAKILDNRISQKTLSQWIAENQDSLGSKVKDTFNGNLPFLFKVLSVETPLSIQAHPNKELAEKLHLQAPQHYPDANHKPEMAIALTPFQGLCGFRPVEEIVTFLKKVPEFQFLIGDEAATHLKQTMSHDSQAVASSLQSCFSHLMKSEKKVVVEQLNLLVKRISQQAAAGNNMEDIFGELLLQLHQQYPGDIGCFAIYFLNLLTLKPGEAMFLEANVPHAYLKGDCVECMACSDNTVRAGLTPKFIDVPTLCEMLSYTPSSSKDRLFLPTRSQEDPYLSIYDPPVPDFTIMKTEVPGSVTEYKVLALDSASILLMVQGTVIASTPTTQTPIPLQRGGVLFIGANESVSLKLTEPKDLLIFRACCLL
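Test system – human PMI in coupled enzyme assay · Timing – 20 min incubation at room temperature · Detection – Diaphorase-driven resazurin-to-resorufin fluorescence, excitation 544, emission 590 nm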
WT yeast gro inh: growth inhibition of WT yeast, mitochondrial fusion screen; 190,000 tested, 2.1% active; AID 1362; mitochondrial fusion phenotypic screen, WT strain; inhibition, % at 10 µM; in the data active means inhibition above about 58%; tested in S. cerevisiae
PMI act: increases human mannose-6-phosphate isomerase activity; P34949; purified human PMI, coupled resazurin fluorescence, 20 min; hits give high values; 1 = vehicle control, 0 substrate-free wells; activation factor at 20 µM; 190,000 tested, 0.005% active;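 active means activation factor of 2 or more at 20 µM, relative to plate controls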
Diaphorase act: diaphorase activation or chemical reduction counter-screen | Diaphorase/resazurin coupled assay, resorufin fluorescence, 16 min; hits give high values; 1 = vehicle wells, 0 = NADH-free wells | AID 1229 | 190,000 tested, 0.005% active | activation factor at 20 µM;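 active means diaphorase activity raised at least twofold by the compound at 20 µM; inactive means activation factor below 2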
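Material: Purified diaphorase enzyme from Clostridium kluyveri | Buffer or medium: 50 mM HEPES pH 7.4 with 4.542 mM MgCl2, 0.005% Tween 20 | Times: 16 min enzyme reaction, ambient temperature | Signal: Red resorufin fluorescence at 544/590 nm excitation/emission | Measure: Increased resorufin signal from activators or reducing compounds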
* hit, by the source's call; . = not tested or not shown.

SMILES	L major viab	PMI act satM6P	WT yeast gro inh	PMI act	Diaphorase act
O=C(NCc1ccccc1C(F)(F)F)C1CC(c2ccccc2[N+](=O)[O-])=NO1 (stereo not given)	-2	0.9	-21	0.9	0.8
CCOC(=O)Cc1c(Sc2ccccc2)c2cc(C)ccc2n1C	0	0.9	68*	0.8	0.8
CCn1ncc(/C=N\NC(=O)c2csc3ccccc23)c1C	62*	1	-15	1	0.9
N/C(=N\OC(=O)Oc1ccccc1)c1ccc([N+](=O)[O-])cc1	-7	1.1	-7	1.1	0.9
CC1=NN(c2ccc(S(=O)(=O)O)cc2C)C(=O)C1	3	2.4*	-19	1.6	0.9
Cc1ccc(Cn2nnnc2CN2CCC(c3nc4ccc(Cl)cc4[nH]3)CC2)cc1	55*	0.9	3	0.9	0.8
COC(=O)N/N=C/c1ccc([N+](=O)[O-])s1	69*	1.3	3	1.2	0.8
COc1cccc(NC(=O)Cn2c(=O)c3c(ncn3Cc3ccccc3)n(Cc3ccccc3)c2=O)c1	69*	1.1	.	1	1
COc1ccc(-c2nc(-c3ccccn3)no2)cc1	0	0.9	64*	0.8	0.9
CCN(CC)c1ccc(/C=N/NC(=O)CCC(=O)NCc2ccccc2)c(O)c1	98*	1	15	1	0.8
O=C(CSCc1ccc(F)cc1)NCc1ccco1	-2	1	-7	0.9	1
O=C(Nc1cccc(C(=O)N2CCN(c3cccc(Cl)c3)CC2)c1)c1ccccc1	13	0.9	55	1	1
CC(CCc1ccccc1)N1CCN(Cc2ccccc2)CC1 (stereo not given)	97*	1.1	-10	1.1	0.8
CCOCCCNC(=O)c1cc(=O)n(Cc2cccc(C)c2)c2ccccc12	22	1.1	-3	1.1	1
Cc1ccc(C2C3=C(CC(C)(C)CC3=O)NC3=C2C(=O)c2ccccc23)cc1 (stereo not given)	36	1.1	-5	1	0.8
CC(C)c1ccc(NC(=O)COc2ccc(F)cc2C(=O)c2cnn(-c3ccccc3)c2)cc1	0	0.9	3	0.9	0.9
O=C(CC(Nc1ccc(F)cc1)C(=O)O)c1ccccc1 (stereo not given)	61*	1	4	0.9	0.8
Cc1cc2oc(C(=O)Nc3ccc(S(=O)(=O)N4CCCC(C)C4)cc3)cc(=O)c2cc1Cl (stereo not given)	39	1	-3	0.9	0.8
Cc1cccc(/N=C/c2c(O)ccc3oc4c(c23)CCCC4)n1	91*	0.9	6	0.9	0.9
COC(=O)NCC(c1cccnc1)N1CCOCC1 (stereo not given)	-11	1.4	8	1.4	0.8
CCN(c1ccc(NS(=O)(=O)c2cc(Cl)ccc2Cl)cc1)C(C)C	25	0.6	5	0.9	0.8
Cc1ccccc1Nc1c(-c2cccnc2)nc2ccc(Br)cn12	29	0.9	7	0.9	0.8
Cc1nc(NC(=O)C23CC4CC(CC(C4)C2)C3)sc1Cc1ccc2c(c1)OCO2	21	0.8	36	0.8	0.7
COCCn1c(=NC(=O)C(C)(C)C)sc2cc([N+](=O)[O-])ccc21	-2	0.9	-6	0.9	0.9
CCn1c(CNC(=O)c2ccccc2)nc2ccccc21	-1	.	.	.	.
SMILES	L major viab	PMI act satM6P	WT yeast gro inh	PMI act	Diaphorase act
Cc1nn(-c2ccccc2)c(Cl)c1/C=C(\C#N)C(=O)NC(C)C	100*	1	11	1	0.9
CNCCCOc1ccc(C(C)(C)c2ccccc2)cc1	100*	1.1	23	1	1
Clc1cccc(Oc2ncc(CN3CCOCC3)s2)c1	62*	0.9	3	1	0.9
Cc1cc(SCC(=O)N/N=C/c2ccc(O)c(O)c2)c(C)cc1Br	72*	0.8	27	0.8	0.7
Cn1c(-c2ccccc2)c(/C=N/NC(=O)c2cccnc2)c2ccccc21	62*	0.9	1	0.9	0.8
CC(c1ccccc1)N(CCC(c1ccccc1)C1CCOC(C)(C)C1)C(=O)c1ccco1 (stereo not given)	39	1	79*	0.8	0.8
Cc1cccc(C(=O)NC(=S)NNC(=O)c2ccccc2Cl)c1	-12	1.2	33	1	0.8
OC(CNC1CCCC1)COc1ccc(-c2ccccc2)cc1 (stereo not given)	98*	1	27	1	1.1
Cc1ccc2nc(-c3ccncc3)cc(-c3ccccc3)c2c1	20	0.9	14	0.9	0.9
COc1ccccc1NC(=O)c1cccc(NC(=O)c2ccco2)c1	88*	1	74*	0.9	0.9
O=C(Nc1ccc(-c2cn3ccccc3n2)cc1)c1cccs1	3	1.1	5	1	1.3
O=S(=O)(c1cccc(Cl)c1Cl)N1CCCCC1	1	0.9	-8	0.9	0.9
C/C(=N\NC(=O)c1cccc(S(=O)(=O)N2CCCCC2)c1)c1ccc(C)o1	82*	0.8	-18	0.9	0.9
COC(=O)C1=C(CSc2nc3ccccc3s2)NC(=O)NC1c1ccc(F)cc1 (stereo not given)	13	1	2	1	0.8
Cc1cccc(NC(=O)CSc2nnc(NC(=O)c3ccc(S(=O)(=O)N4CCOCC4)cc3)s2)c1C	87*	1.3	1	1.2	1
Cc1ccc(C)c(C(=O)Cn2ncc(Cl)c(Cl)c2=O)c1	95*	1.1	.	1.1	1
COc1cc(C=O)c(Br)cc1OCC(=O)NCCc1ccccc1	4	1.1	17	1	0.8
Cc1c(NC(=O)CCc2ccccc2)cccc1[N+](=O)[O-]	1	0.9	6	0.9	0.9
O=C(Cn1c(=O)oc2cc(S(=O)(=O)N3CCCC3)ccc21)N1CCN(c2ccccn2)CC1	100*	0.9	-2	0.9	0.9
COc1cc(CNCCO)cc(Br)c1OCc1cccs1	88*	1	14	0.9	1
O=C(Nc1cccnc1)c1ccc(Cl)c(S(=O)(=O)N2CCc3ccccc32)c1	59*	0.9	60*	0.9	0.9
CC(C)CNC(=S)Nc1ccc(S(N)(=O)=O)cc1	13	0.5	-10	1.1	1
